According to paper PMC7825275 (Cancer chemotherapy and pharmacology, 2019):

Columns and labels:
patients [1] = conditions: with topotecan 0.6 mg on days 1-5; profound myelosuppression; cited from earlier work
patients [2] = conditions: out of 35 patients enrolled, with oral daily cyclophosphamide; cited from earlier work
[3] = system: advanced solid malignancies; assay: Tumor response by RECIST 1.0, veliparib with carboplatin and paclitaxel; type: in vivo, human
How it was run: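 Tumor response followed RECIST 1.0 on CT or MRI. Scans were done every 2 cycles; for the first 46 subjects, the first scan was after cycle 3 and then every 2 cycles. Oral veliparib was given twice daily on days 1–7, with IV carboplatin/paclitaxel, in 21-day cycles, up to 6 cycles recommended.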

[4] = Veliparib plasma pharmacokinetics; type: in vivo, human
[5] = Reported veliparib half-life; type: in vivo, human; conditions: for a 6.1 h half-life
[6] = system: previously untreated non-small cell lung cancer; conditions: with carboplatin (AUC=6) plus paclitaxel (200 mg/m^2), Japanese patients; cited from earlier work
[7] = system: patients with advanced solid tumors; type: in vivo, human
How it was run: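 Standard 3+3 escalation with modified Fibonacci steps. Oral veliparib was given every 12 h on days 1–7 of 21-day cycles, with IV carboplatin/paclitaxel on day 3. For the first 46 patients, cycle 1 was chemotherapy alone and DLT was scored in cycle 2; afterwards all three agents were given in cycle 1, which was the DLT cycle. Growth factors were barred in cycles 1–2. MTD was the highest dose with ≤1/6 DLTs.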

[8] = Adenoid cystic of lung, 1 evaluable, with carboplatin and paclitaxel
[9] = Adrenalcortical carcinoma, 1 evaluable, with carboplatin and paclitaxel
[10] = All Patients, 67 evaluable, with carboplatin and paclitaxel
[11] = Ampulla of Vater, 1 evaluable, with carboplatin and paclitaxel
[12] = Bladder, 6 evaluable, with carboplatin and paclitaxel
[13] = Breast, 13 evaluable, with carboplatin and paclitaxel
[14] = Carcinoma of unknown origin, 3 evaluable, with carboplatin and paclitaxel
[15] = Cervix, 1 evaluable, with carboplatin and paclitaxel
[16] = Cholangiocarcinoma, 2 evaluable, with carboplatin and paclitaxel
[17] = Esophageal, 2 evaluable, with carboplatin and paclitaxel
[18] = Head & Neck, 8 evaluable, with carboplatin and paclitaxel
[19] = Level 1: veliparib 10 mg BID, carboplatin AUC 6, paclitaxel 150 mg/m^2, 5 evaluable
[20] = Level 4: veliparib 40 mg BID, carboplatin AUC 6, paclitaxel 175 mg/m^2, 3 evaluable
[21] = Level 5: veliparib 40 mg BID, carboplatin AUC 6, paclitaxel 200 mg/m^2, 12 evaluable
[22] = Level 7B: veliparib 100 mg BID, carboplatin AUC 6, paclitaxel 200 mg/m^2, 14 evaluable
[23] = Level 8: veliparib 120 mg BID, carboplatin AUC 6, paclitaxel 200 mg/m^2, 8 evaluable
[24] = Lung, 16 evaluable, with carboplatin and paclitaxel
[25] = Melanoma, 9 evaluable, with carboplatin and paclitaxel
[26] = Myxoid chondrosarcoma, 1 evaluable, with carboplatin and paclitaxel
[27] = Prostate, 1 evaluable, with carboplatin and paclitaxel
[28] = Stomach, 1 evaluable, with carboplatin and paclitaxel
[29] = Uterine, 1 evaluable, with carboplatin and paclitaxel
[30] = patients, oral veliparib 10-120 mg BID

For `C[C@]1(c2nc3c(C(N)=O)cccc3[nH]2)CCCN1` [veliparib], which “MTD, veliparib dose” value (patients [1]) is on record?
The value was 10 mg bid.

What about the partial responses (patients [2]) of the same compound?
Its partial responses is “seven”.

What about the CR [3, 8] of the same compound?
Its CR is 0.

And the ORR [3, 8]?
The ORR was 0/1 (0%).

What about the PD [3, 8] of the same compound?
The PD was 0.

And the PR [3, 8]?
The PR was 0.

And the CR [3, 9]?
The CR was 0.

And the ORR [3, 9]?
Its ORR is 0/1 (0%).

And the PD [3, 9]?
The PD was 1.

What about the PR [3, 9] of the same compound?
The PR was 0.

What about the CR [3, 10] of the same compound?
Its CR is 5.

And the ORR [3, 10]?
Its ORR is 27/67 (40%).

What about the PD [3, 10] of the same compound?
Its PD is 8.

What about the CR [3, 11] of the same compound?
The CR was 0.

And the ORR [3, 11]?
Its ORR is 0/1 (0%).

What about the PD [3, 11] of the same compound?
The PD was 0.

What about the PR [3, 11] of the same compound?
Its PR is 0.

And the CR [3, 12]?
Its CR is 1.

And the ORR [3, 12]?
The ORR was 3/6 (50%).

And the PD [3, 12]?
The PD was 1.

What about the PR [3, 12] of the same compound?
Its PR is 2.

What about the CR [3, 13] of the same compound?
The CR was 3.

And the ORR [3, 13]?
Its ORR is 9/13 (69%).

And the PD [3, 13]?
Its PD is 2.

And the PR [3, 13]?
The PR was 6.

What about the CR [3, 14] of the same compound?
Its CR is 0.

And the ORR [3, 14]?
The ORR was 1/3 (33%).

And the PD [3, 14]?
The PD was 0.

What about the PR [3, 14] of the same compound?
The PR was 1.

What about the CR [3, 15] of the same compound?
The CR was 0.

And the ORR [3, 15]?
The ORR was 0/1 (0%).

And the PD [3, 15]?
The PD was 1.

And the PR [3, 15]?
Its PR is 0.

What about the CR [3, 16] of the same compound?
Its CR is 0.

What about the ORR [3, 16] of the same compound?
The ORR was 0/2 (0%).

What about the PD [3, 16] of the same compound?
The PD was 0.

What about the PR [3, 16] of the same compound?
The PR was 0.

What about the CR [3, 17] of the same compound?
The CR was 0.

And the ORR [3, 17]?
The ORR was 0/2 (0%).

And the PD [3, 17]?
Its PD is 0.

What about the PR [3, 17] of the same compound?
The PR was 0.

And the CR [3, 18]?
Its CR is 0.

And the ORR [3, 18]?
The ORR was 3/8 (38%).

What about the PD [3, 18] of the same compound?
Its PD is 0.

And the PR [3, 18]?
Its PR is 3.

What about the CR [3, 19] of the same compound?
Its CR is 0.

What about the ORR [3, 19] of the same compound?
The ORR was 2/5 (40%).

What about the PD [3, 19] of the same compound?
Its PD is 1.

And the PR [3, 19]?
The PR was 2.

And the CR [3, 20]?
Its CR is 0.

What about the ORR [3, 20] of the same compound?
The ORR was 1/3 (33%).

What about the PD [3, 20] of the same compound?
The PD was 0.

What about the PR [3, 20] of the same compound?
The PR was 1.

What about the CR [3, 21] of the same compound?
Its CR is 2.

And the ORR [3, 21]?
Its ORR is 6/12 (50%).

What about the PD [3, 21] of the same compound?
The PD was 1.

And the PR [3, 21]?
Its PR is 4.

What about the CR [3, 22] of the same compound?
The CR was 0.

And the ORR [3, 22]?
Its ORR is 3/14 (21%).

And the PD [3, 22]?
Its PD is 3.

And the PR [3, 22]?
Its PR is 3.

And the CR [3, 23]?
The CR was 0.

And the ORR [3, 23]?
The ORR was 4/8 (50%).

And the PD [3, 23]?
The PD was 1.

And the PR [3, 23]?
The PR was 4.

What about the CR [3, 24] of the same compound?
The CR was 1.

What about the ORR [3, 24] of the same compound?
Its ORR is 7/16 (44%).

And the PD [3, 24]?
Its PD is 2.

What about the PR [3, 24] of the same compound?
Its PR is 6.

And the CR [3, 25]?
The CR was 0.

What about the ORR [3, 25] of the same compound?
Its ORR is 1/9 (11%).

And the PD [3, 25]?
Its PD is 1.

What about the PR [3, 25] of the same compound?
The PR was 1.

What about the CR [3, 26] of the same compound?
Its CR is 0.

What about the ORR [3, 26] of the same compound?
Its ORR is 0/1 (0%).

And the PD [3, 26]?
The PD was 0.

And the PR [3, 26]?
Its PR is 0.

What about the CR [3, 27] of the same compound?
The CR was 0.

What about the ORR [3, 27] of the same compound?
Its ORR is 1/1 (100%).

What about the PD [3, 27] of the same compound?
Its PD is 0.

And the PR [3, 27]?
The PR was 1.

What about the CR [3, 28] of the same compound?
Its CR is 0.

What about the ORR [3, 28] of the same compound?
Its ORR is 1/1 (100%).

What about the PD [3, 28] of the same compound?
Its PD is 0.

What about the PR [3, 28] of the same compound?
Its PR is 1.

And the CR [3, 29]?
The CR was 0.

What about the ORR [3, 29] of the same compound?
The ORR was 1/1 (100%).

And the PD [3, 29]?
The PD was 0.

And the PR [3, 29]?
The PR was 1.

What about the “AUC on day 3 in the presence of carboplatin and paclitaxel (AUC0-12) vs day 1 veliparib alone (AUC0-inf)” value ([4]; P=0.049 by exact Wilcoxon) of the same compound?
The value was “barely significantly lower than expected”.

What about the “Cmax in the absence vs presence of carboplatin and paclitaxel” value ([4]; day 1 vs day 3) of the same compound?
The value was “similar”.

And the “expected accumulation ratio by day 3 based on observed half-life” value ([4]; for a 5.1 h half-life, not observed for Cmax nor AUC)?
The value was 1.20.

And the half-life ([4]; human, plasma, po)?
Its half-life is 5.1 h.

What about the apparent clearance [4, 30] of the same compound?
Its apparent clearance is 27.5 L/h.

And the exposure versus dose [4, 30]?
The exposure versus dose was “increase linearly with dose”.

What about the “expected accumulation ratio by day 3 based on reported half-life” value [5] of the same compound?
The value was 1.34.

What about the “MTD, veliparib dose” value [6] of the same compound?
Its value is 120 mg.

What about the “patients with dose-limiting toxicities during DLT observation cycle” value ([7]; all dose levels) of the same compound?
The value was 8 patients.

What about the “DLTs at dose level 7” value ([7]; veliparib 80 mg bid) of the same compound?
Its value is 1/6.

What about the “DLTs at the MAD, patients with DLT of evaluable patients” value ([7]; veliparib 120 mg BID, paclitaxel 200 mg/m^2, carboplatin AUC 6, febrile neutropenia, hyponatremia) of the same compound?
Its value is 2 of 7.

What about the “maximum administered dose (MAD), veliparib dose” value ([7]; with paclitaxel 200 mg/m^2 and carboplatin AUC 6 (dose level 8)) of the same compound?
Its value is 120 mg BID.
